According to publication PMC8173612 (ACS Omega, 2021):
In brackets after ≈: the same amount, converted by molar mass. Where two headings read alike, the source gives them in different places.

What was measured:
[1] = Solubility screening of selected solvents; assay type: physicochemical
Summary of the method: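 Solvent screen in 2-propanol, tetrahydrofuran, cyclohexane and toluene. Solubility of each test compound was determined in each neat solvent at room temperature and at 0 °C. Values are reported in mg/mL.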

[2] = in deionized water, cyclohexane, petroleum ether, and hexane; cited from earlier work
[3] = solvent cyclohexane, RT (25-30 °C)
[4] = tetrahydrofuran, 0 °C, organic solvent or mixture, thermodynamic from solid
[5] = tetrahydrofuran, organic solvent or mixture, thermodynamic from solid
[6] = toluene, 0 °C, organic solvent or mixture, thermodynamic from solid
[7] = toluene, organic solvent or mixture, thermodynamic from solid
[8] = solvent 2-propanol, RT (25-30 °C)

| Structure (SMILES) | solubility ([1]; 2-propanol, 0 °C, organic solvent or mixture, thermodynamic from solid) [mg/mL] | solubility ([1]; 2-propanol, organic solvent or mixture, thermodynamic from solid) [mg/mL] | solubility ([1]; solvent cyclohexane, 0 °C) | solubility [1, 3] | solubility [1, 4] [mg/mL] | solubility [1, 5] [mg/mL] | solubility [1, 6] [mg/mL] | solubility [1, 7] [mg/mL] | solubility [2] | solubility ([1]; solvent 2-propanol, 0 °C) | solubility [1, 8] | solubility ([1]; solvent tetrahydrofuran, 0 °C) [mg/mL] | solubility ([1]; solvent tetrahydrofuran, RT (25-30 °C)) [mg/mL] | solubility ([1]; solvent toluene, RT (25-30 °C)) [mg/mL] |
| --- | --- | --- | --- | --- | --- | --- | --- | --- | --- | --- | --- | --- | --- | --- |
| O=P(c1ccccc1)(c1ccccc1)c1ccccc1 [TPPO, Triphenylphosphine oxide] | 25.4 (≈ 91.3 mM) | 46.5 (≈ 167 mM) | insoluble | insoluble | 105 (≈ 377 mM) | 170 (≈ 610 mM) | 42.9 (≈ 154 mM) | 44.3 (≈ 159 mM) | almost insoluble | – | – | – | – | – |
| CC(C)OC(=O)NNC(=O)OC(C)C.O=P(c1ccccc1)(c1ccccc1)c1ccccc1 [TPPO-H2DIAD, triphenylphosphine oxide-1,2-isopropylhydrazine dicarboxylate] | – | – | insoluble | insoluble | – | – | – | – | – | 13.3 mg/mL | 60.4 mg/mL | 61.0 | 157.5 | 23.2 |
| CC(C)(C)OC(=O)N1C[C@@H](F)C[C@H]1CON1C(=O)c2ccccc2C1=O [compound-6, tert-Butyl (2S,4S)-2-{[(1,3-Dioxo-1,3-dihydro-2H-isoindol-2-yl)oxy]methyl}-4-fluoro-pyrrolidine-1-carboxylate] | – | – | insoluble | insoluble | 101 (≈ 277 mM) | 124 (≈ 342 mM) | 42.1 (≈ 116 mM) | 46.7 (≈ 128 mM) | – | insoluble | insoluble | – | – | – |
